Activity calls are given as the source filed them. The calls are words filed in the database; no cut-off is given here.
How the values were obtained:
[1] = test system: Plasmodium falciparum; experiment: Antimalarial activity against Plasmodium falciparum 3D7 assessed as parasite regrowth measured after 3 days of compound withdrawal at 2.5 nM by standard growth inhibition assay; assay type: functional, organism-based
How it was run: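 Synchronized 3D7 cultures were exposed to 2.5 nM drug, continuously or over a limited interval, and then the drug was removed. Parasitemia was measured by FACS of Sybr green-stained cells every 12 h for 4 days. Growth inhibition was calculated against 0.1% Me2SO-treated controls. Representative of three experiments.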

[2] = test system: Plasmodium berghei; experiment: Antimalarial activity against Plasmodium berghei infected in mouse assessed as decrease in decline in hematocrit rate at 0.5 mg/kg, […] as splited dose compound with drawn on day 4 measured on day 8; assay type: functional, organism-based; parameters: dose 0.5 mg/kg
How it was run: (§1)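 ICR mice (five per group) infected intraperitoneally with 10^6 P. berghei NK56 parasites from a donor mouse, then dosed intraperitoneally with 0, 0.05, 0.5, 5 or 50 mg/kg/day split into two doses for 4 days. Parasitemia was read from Giemsa-stained tail-blood thin smears on day 4 (1,500 cells, two microscopists), with Sybr green confirming negative slides. Parasitemia and hematocrit were taken every 4 days over 6 weeks.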

[3] = test system: Plasmodium berghei; experiment: Antimalarial activity against Plasmodium berghei infected in mouse assessed as decrease in decline in hematocrit rate at 50 mg/kg, […] as splited dose compound with drawn on day 4 measured after 6 weeks; assay type: functional, organism-based; parameters: dose 50 mg/kg; how it was run: as §1
[4] = test system: Plasmodium berghei; experiment: Antimalarial activity against Plasmodium berghei infected in mouse assessed as decrease in parasites in blood at 0.05 mg/kg, ip administered as splited dose measured on day 4
[5] = test system: Plasmodium berghei; experiment: Antimalarial activity against Plasmodium berghei infected in mouse assessed as decrease in parasites in blood at 5 mg/kg, ip administered as splited dose measured on day 4 relative to control
[6] = test system: Plasmodium berghei; experiment: Antimalarial activity against Plasmodium berghei infected in mouse assessed as decrease in parasites in blood at 0.5 mg/kg, ip administered as splited dose measured on day 4 relative to control
[7] = test system: Plasmodium berghei; experiment: Antimalarial activity against Plasmodium berghei infected in mouse assessed as decrease in parasites in blood at 5 mg/kg, ip administered as splited dose compound with drawn on day 4 measured on day 20
[8] = test system: Plasmodium berghei; experiment: Antimalarial activity against Plasmodium berghei infected in mouse assessed as decrease in parasites in blood at 0.5 mg/kg, ip administered as splited dose compound with drawn on day 4 measured on day 8
[9] = test system: Plasmodium berghei; experiment: Antimalarial activity against Plasmodium berghei infected in mouse assessed as decrease in parasites in blood at 50 mg/kg, ip administered as splited dose compound with drawn on day 4 measured after 6 weeks
[10] = test system: Plasmodium falciparum; experiment: Inhibition of HDAC in Plasmodium falciparum 3D7 by fluorescent activity assay; assay type: organism-based
[11] = test system: Plasmodium falciparum; experiment: Antimalarial activity against Plasmodium falciparum 7G8 assessed as parasite growth inhibition after 48 hrs by standard growth inhibition assay; assay type: functional, organism-based
[12] = test system: Plasmodium falciparum; experiment: Antimalarial activity against Plasmodium falciparum Dd2 assessed as parasite growth inhibition after 48 hrs by standard growth inhibition assay; assay type: functional, organism-based
[13] = test system: Plasmodium falciparum; experiment: Antimalarial activity against Plasmodium falciparum FCR3 assessed as parasite growth inhibition after 48 hrs by standard growth inhibition assay; assay type: functional, FCR-3/Gambia
[14] = test system: Plasmodium falciparum; experiment: Antimalarial activity against chloroquine-sensitive Plasmodium falciparum 3D7 assessed as parasite growth inhibition after 48 hrs by standard growth inhibition assay; assay type: functional, organism-based
[15] = test system: Plasmodium falciparum; experiment: Antimalarial activity against Plasmodium falciparum HB3 assessed as parasite growth inhibition after 48 hrs by standard growth inhibition assay; assay type: functional, organism-based
[16] = test system: Plasmodium falciparum; experiment: Antimalarial activity against sPlasmodium falciparum VS/1 assessed as parasite growth inhibition after 48 hrs by standard growth inhibition assay; assay type: functional
[17] = test system: Plasmodium falciparum; experiment: Antimalarial activity against chloroquine-resistant Plasmodium falciparum FCB1 assessed as parasite growth inhibition after 48 hrs by standard growth inhibition assay; assay type: functional, organism-based, FcB1/Columbia
How it was run: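 Ring-stage cultures of P. falciparum (3D7, FCB1) in RBCs, 2% hematocrit, at 1% parasitemia, incubated 48 h at 37°C in 90% N2/5% O2/5% CO2 with compound; 0.1% Me2SO control, uninfected-RBC background. Parasitemia counted by FACS on 100,000 Sybr green-stained cells; accepted only if controls grew ≥3-fold. Growth inhibition from background-corrected ratio to control. Triplicate, repeated at least twice.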

[18] = target: Histone deacetylase; experiment: Inhibition of human HDAC in HeLa cells by fluorescent activity assay; assay type: cell-based
[19] = test system: Plasmodium falciparum; experiment: Antimalarial activity against Plasmodium falciparum 3D7 trophozoites assessed as parasite growth inhibition at […] nM measured at end of the experiment by standard growth inhibition assay; assay type: functional
[20] = test system: Plasmodium falciparum; experiment: Antimalarial activity against Plasmodium falciparum 3D7 schizonts assessed as parasite growth inhibition at […] nM measured at end of the experiment by standard growth inhibition assay; assay type: functional
[21] = test system: Plasmodium falciparum; experiment: Antimalarial activity against Plasmodium falciparum 3D7 rings assessed as parasite growth inhibition at […] nM measured at end of the experiment by standard growth inhibition assay; assay type: functional
[22] = test system: Mus musculus; experiment: Toxicity in ICR mouse assessed as death after 5 days at 0.5 to 100 mg/kg, iv once daily; assay type: organism-based; parameters: dose 0.5-100 mg/kg, route intravenous; conditions: in vivo, 120 h
[23] = test system: Mus musculus; experiment: Toxicity in ICR mouse assessed as death after 14 days at 5 to 100 mg/kg, iv once daily; assay type: organism-based; parameters: dose 5-100 mg/kg, route intravenous; conditions: in vivo, 336 h
[24] = test system: Mus musculus; experiment: Toxicity in ICR mouse assessed as clinical signs of distress after 5 days at 0.5 to 100 mg/kg, iv once daily; assay type: organism-based; parameters: dose 0.5-100 mg/kg, route intravenous; conditions: in vivo, 120 h
[25] = test system: Mus musculus; experiment: Toxicity in ICR mouse assessed as clinical signs of distress after 14 days at 5 to 100 mg/kg, iv once daily; assay type: organism-based; parameters: dose 5-100 mg/kg, route intravenous; conditions: in vivo, 336 h
[26] = test system: Mus musculus; experiment: Toxicity in ICR mouse assessed as mild increase in erythroid mass after 5 days at 0.5 to 50 mg/kg, iv once daily; assay type: organism-based, Erythrocyte; parameters: dose 0.5-50 mg/kg, route intravenous; conditions: in vivo, 120 h
[27] = test system: Mus musculus; experiment: Toxicity in ICR mouse assessed as mild increase in erythroid mass after 14 days at 5 to 50 mg/kg, iv once daily; assay type: organism-based, Erythrocyte; parameters: dose 5-50 mg/kg, route intravenous; conditions: in vivo, 336 h
[28] = test system: Mus musculus; experiment: Toxicity in ICR mouse assessed as moderate increase in erythroid mass after 5 days at 0.5 to 100 mg/kg, iv once daily; assay type: organism-based, Erythrocyte; parameters: dose 0.5-100 mg/kg, route intravenous; conditions: in vivo, 120 h
[29] = test system: Mus musculus; experiment: Toxicity in ICR mouse assessed as moderate increase in erythroid mass after 14 days at 5 to 50 mg/kg, iv once daily; assay type: organism-based, Erythrocyte; parameters: dose 5-50 mg/kg, route intravenous; conditions: in vivo, 336 h
[30] = test system: Mus musculus; experiment: Toxicity in ICR mouse assessed as severe increase in erythroid mass after 5 days at 0.5 to 100 mg/kg, iv once daily; assay type: organism-based, Erythrocyte; parameters: dose 0.5-100 mg/kg, route intravenous; conditions: in vivo, 120 h
[31] = test system: Mus musculus; experiment: Toxicity in ICR mouse assessed as severe increase in erythroid mass after 14 days at 5 to 100 mg/kg, iv once daily; assay type: organism-based, Erythrocyte; parameters: dose 5-100 mg/kg, route intravenous; conditions: in vivo, 336 h
[32] = test system: Plasmodium berghei; experiment: Antimalarial activity against Plasmodium berghei infected in iv dosed mouse assessed as decrease in parasites in blood; assay type: functional, organism-based; conditions: in the assay text read “ip dosed” for “iv dosed”; how it was run: as §1
[33] = test system: Plasmodium berghei; experiment: Antimalarial activity against Plasmodium berghei infected in mouse assessed as mouse survival days at 0.5 mg/kg, […] as splited dose measured on day 4 relative to control; assay type: functional
How it was run: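 P. berghei NK56 blood from donor ICR mice (≥10% parasitemia), diluted in PBS; 10^6 parasites given ip to groups of five ICR mice. Treatment started simultaneously: ip, 0, 0.05, 0.5, 5 or 50 mg/kg/day in two daily doses for 4 days. Mice monitored up to 6 weeks or until death; survival counted from treatment start; paired Student t test.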

[34] = test system: Plasmodium falciparum; experiment: Antimalarial activity against Plasmodium falciparum 3D7 rings assessed as parasite growth inhibition at […] nM after 14 hrs by standard growth inhibition assay; conditions: 3D7, 14 h
[35] = test system: Plasmodium falciparum; experiment: Antimalarial activity against Plasmodium falciparum 3D7 schizonts assessed as parasite growth inhibition at […] nM after 14 hrs by standard growth inhibition assay; conditions: 3D7, 14 h
[36] = test system: Plasmodium falciparum; experiment: Antimalarial activity against Plasmodium falciparum 3D7 trophozoites assessed as parasite growth inhibition at […] nM after 14 hrs by standard growth inhibition assay; conditions: 3D7, 14 h
[37] = Plasmodium falciparum, 7G8, 48 h
[38] = Plasmodium falciparum, Dd2, 48 h
[39] = Plasmodium falciparum, FCR-3/Gambia, 48 h
[40] = Plasmodium falciparum, 3D7, 48 h
[41] = Plasmodium falciparum, HB3, 48 h
[42] = Plasmodium falciparum, VS/1, 48 h
[43] = Plasmodium falciparum, FcB1/Columbia, 48 h

With `Nc1cccc(-c2csc(NC(=O)CCCCCCC(=O)NO)n2)c1` [listing 1 of 2 here] the Activity [1] was “Active”, the Activity [2] was “Active” and the Activity [3] was “Active”. The Activity [4] was “inactive”, the Activity [5] was “Active” and the Activity [6] was “Active”. The Activity [7] was “inactive”, the Activity [8] was “inactive” and the Activity [9] was “Active”.
Compound `N[C@@H](Cc1ccccc1)C(=O)Nc1ccccc1-c1ccc(NC(=O)CCCCCCC(=O)NO)cc1` has an IC50 ([10]; Plasmodium falciparum, 3D7) of 0.449 µM, an IC50 [11, 37] of 0.16 µM and an IC50 [12, 38] of 0.17 µM. For the same compound, the IC50 [13, 39] was 0.15 µM, the IC50 [14, 40] was 0.22 µM and the IC50 [15, 41] was 0.18 µM. For the same compound, the IC50 [16, 42] was 0.175 µM and the IC50 [17, 43] was 0.095 µM.
`Nc1cccc(-c2csc(NC(=O)CCCCCCC(=O)NO)n2)c1` [listing 2 of 2 here] gave an IC50 [10] of 0.00023 µM, an IC50 [18] of 0.0039 µM and an IC50 [11] of 0.0004 µM. It also gave an IC50 [16] of 0.001 µM, an inhibition at 0.00125 µM [19] of 25% and an inhibition at 0.00125 µM [20] of 20%. For the same compound, the inhibition at 0.00125 µM [21] was less than 5%, the Activity [22] was “Non-toxic” and the Activity [23] was “Non-toxic”. For the same compound, the Activity [24] was “Non-toxic”, the Activity [25] was “Non-toxic” and the Activity [26] was “Non-toxic”. The Activity [27] was “Non-toxic”, the Activity [28] was “Non-toxic” and the Activity [29] was “Non-toxic”. The Activity [30] was “Non-toxic”, the Activity [31] was “Non-toxic” and the IC50 [32] was 0.5 mg/kg/day. The Survival [33] was 23.6 days, the inhibition at 0.00125 µM [34] was 15% and the inhibition at 0.00125 µM [35] was 25%. For the same compound, the inhibition at 0.00125 µM [36] was 35%.
For `O=C(CCCCCCC(=O)Nc1ccc(-c2ccccc2)cc1)NO`, the IC50 ([10]; Plasmodium falciparum, 3D7) was 0.06 µM, the IC50 [11, 37] was 0.1 µM and the IC50 [12, 38] was 0.085 µM. The IC50 [13, 39] was 0.115 µM, the IC50 [14, 40] was 0.129 µM and the IC50 [15, 41] was 0.11 µM. For the same compound, the IC50 [16, 42] was 0.115 µM and the IC50 [17, 43] was 0.08 µM.
`O=C(CCCCCCC(=O)Nc1nc(-c2ccccc2)cs1)NO` showed an IC50 ([10]; Plasmodium falciparum, 3D7) of 0.03 µM, an IC50 [18] of 0.0066 µM and an IC50 [11, 37] of 0.008 µM. The IC50 [12, 38] was 0.006 µM, the IC50 [14, 40] was 0.015 µM and the IC50 [15, 41] was 0.007 µM. The IC50 [16, 42] was 0.006 µM and the IC50 [17, 43] was 0.006 µM.
With `Cl.Nc1cccc(-c2csc(NC(=O)CCCCCCC(=O)NO)n2)c1` the IC50 [10] was 0.05 µM, the IC50 [18] was 0.0076 µM and the IC50 [11] was 0.01 µM. The IC50 [12] was 0.012 µM, the IC50 [13] was 0.022 µM and the IC50 [14] was 0.03 µM. It also gave an IC50 [15] of 0.02 µM, an IC50 [16] of 0.023 µM and an IC50 [17] of 0.015 µM.
Compound `O=C(CCCCCCC(=O)NC12CC3CC(CC(C3)C1)C2)NO` has an IC50 ([10]; Plasmodium falciparum, 3D7) of 0.658 µM, an IC50 [18] of 0.42 µM and an IC50 [11, 37] of 10 µM. For the same compound, the IC50 [13, 39] was 9.58 µM, the IC50 [14, 40] was 11 µM and the IC50 [15, 41] was 9.55 µM. For the same compound, the IC50 [16, 42] was 8.12 µM and the IC50 [17, 43] was 6.55 µM.
`O=C(CCCCCC(=O)Nc1cccc2cccnc12)NS` gave an IC50 ([10]; Plasmodium falciparum, 3D7) of 4.55 µM, an IC50 [18] of 0.044 µM and an IC50 [11, 37] of 5.55 µM. It also gave an IC50 [12, 38] of 7.55 µM, an IC50 [13, 39] of 6.75 µM and an IC50 [14, 40] of 9.75 µM. The IC50 [15, 41] was 8.99 µM, the IC50 [16, 42] was 9.91 µM and the IC50 [17, 43] was 6.78 µM.
